Hits are enriched below; roughly 7.1% of the tested compounds scored in any of these assays.
HUVEC inhibit: inhibitors of human endothelial cell proliferation; HUVEC proliferation, CellTiter-Glo luminescence, 72 h; hits give low values; viability, % at 10 µM (by protocol); 86,000 compounds, 1.1% hits; AID 648;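 active = viability at or below 30%; inactive = viability above 30%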
Cav32 inh: human Cav3.2 channel inhibition, primary screen. O95180. Cav3.2-expressing cells, Fluo-4 calcium fluorescence FDSS; hits give low values. B-score at 10 µM. 100,000 compounds, 4% hits. AID 449739;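 active = single-dose well whose peak fluorescence ratio is a statistical outlier from its plate by either plate-standardised score or position-corrected B-score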
Target sequence (O95180 whole entry, looked up): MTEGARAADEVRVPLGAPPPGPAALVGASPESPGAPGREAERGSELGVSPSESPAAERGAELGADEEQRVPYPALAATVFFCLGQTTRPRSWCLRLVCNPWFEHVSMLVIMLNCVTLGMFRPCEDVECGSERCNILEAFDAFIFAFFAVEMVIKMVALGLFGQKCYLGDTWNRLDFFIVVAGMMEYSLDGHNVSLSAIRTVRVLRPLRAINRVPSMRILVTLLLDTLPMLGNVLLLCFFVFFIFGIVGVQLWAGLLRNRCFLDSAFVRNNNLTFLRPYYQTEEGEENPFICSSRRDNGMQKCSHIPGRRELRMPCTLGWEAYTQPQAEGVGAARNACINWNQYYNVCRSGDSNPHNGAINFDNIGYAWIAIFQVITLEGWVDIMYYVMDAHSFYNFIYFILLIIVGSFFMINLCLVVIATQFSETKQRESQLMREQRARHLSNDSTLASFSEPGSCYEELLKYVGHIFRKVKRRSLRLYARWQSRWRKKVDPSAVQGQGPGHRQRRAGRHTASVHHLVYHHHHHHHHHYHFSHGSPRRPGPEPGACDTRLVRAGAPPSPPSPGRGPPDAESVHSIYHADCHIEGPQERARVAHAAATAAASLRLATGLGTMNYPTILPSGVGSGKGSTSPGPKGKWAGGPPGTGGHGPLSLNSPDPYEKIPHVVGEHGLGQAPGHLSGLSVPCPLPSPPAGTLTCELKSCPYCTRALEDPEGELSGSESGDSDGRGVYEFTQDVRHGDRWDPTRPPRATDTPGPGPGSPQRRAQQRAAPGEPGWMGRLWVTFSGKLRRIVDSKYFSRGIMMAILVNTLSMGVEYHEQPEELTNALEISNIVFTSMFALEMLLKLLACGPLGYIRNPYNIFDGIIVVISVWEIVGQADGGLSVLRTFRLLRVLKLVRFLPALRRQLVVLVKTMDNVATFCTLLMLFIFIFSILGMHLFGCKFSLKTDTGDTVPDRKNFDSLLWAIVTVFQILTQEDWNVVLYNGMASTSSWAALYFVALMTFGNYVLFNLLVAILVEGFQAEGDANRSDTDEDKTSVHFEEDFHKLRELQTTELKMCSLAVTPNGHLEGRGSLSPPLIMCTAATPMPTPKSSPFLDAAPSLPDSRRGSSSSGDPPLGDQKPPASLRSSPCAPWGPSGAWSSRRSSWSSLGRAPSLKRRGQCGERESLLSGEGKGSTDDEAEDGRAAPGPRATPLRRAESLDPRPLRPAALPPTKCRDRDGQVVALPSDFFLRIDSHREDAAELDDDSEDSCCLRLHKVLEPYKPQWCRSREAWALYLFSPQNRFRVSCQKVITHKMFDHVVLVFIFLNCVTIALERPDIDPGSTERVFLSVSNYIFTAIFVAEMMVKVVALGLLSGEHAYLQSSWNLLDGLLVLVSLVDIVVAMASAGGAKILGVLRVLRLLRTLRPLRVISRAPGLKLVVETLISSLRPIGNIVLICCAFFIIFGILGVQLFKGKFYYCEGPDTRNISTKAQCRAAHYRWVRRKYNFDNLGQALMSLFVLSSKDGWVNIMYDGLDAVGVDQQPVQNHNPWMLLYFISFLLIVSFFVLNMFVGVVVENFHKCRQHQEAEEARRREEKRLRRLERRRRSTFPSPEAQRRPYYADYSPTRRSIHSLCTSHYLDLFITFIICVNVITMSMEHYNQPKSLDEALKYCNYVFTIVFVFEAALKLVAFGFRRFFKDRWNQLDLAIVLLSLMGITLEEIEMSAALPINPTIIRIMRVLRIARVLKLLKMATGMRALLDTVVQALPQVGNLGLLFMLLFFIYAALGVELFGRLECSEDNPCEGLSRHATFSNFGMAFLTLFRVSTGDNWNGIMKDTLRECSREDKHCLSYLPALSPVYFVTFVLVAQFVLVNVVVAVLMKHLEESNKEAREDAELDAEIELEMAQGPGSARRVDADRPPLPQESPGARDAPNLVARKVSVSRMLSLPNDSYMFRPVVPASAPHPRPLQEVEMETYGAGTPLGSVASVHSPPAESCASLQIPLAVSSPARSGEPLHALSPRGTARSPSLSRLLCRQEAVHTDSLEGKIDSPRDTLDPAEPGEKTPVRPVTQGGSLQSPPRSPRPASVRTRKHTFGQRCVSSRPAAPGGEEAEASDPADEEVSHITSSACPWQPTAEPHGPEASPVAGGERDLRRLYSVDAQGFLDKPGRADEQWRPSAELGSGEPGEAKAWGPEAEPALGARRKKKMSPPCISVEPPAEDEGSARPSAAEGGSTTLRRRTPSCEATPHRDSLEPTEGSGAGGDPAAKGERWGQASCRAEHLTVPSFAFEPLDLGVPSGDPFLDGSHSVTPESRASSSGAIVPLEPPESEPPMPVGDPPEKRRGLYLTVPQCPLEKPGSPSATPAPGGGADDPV
bCat KO growth: beta-catenin-lacking colon tumor cell growth suppression | 140,000 compounds, 1.5% hits | AID 818 | viability, % at 10 µM | HCT116 beta-catenin knockout viability, CellTiter-Glo, 60 h; hits give low values;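 active = viability at or under a set limit, the compound median less 4 SD, cut at about 6% in these data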
Fibroblast inh: blocks proliferation of human lung fibroblasts | viability, % at 10 µM | LL 47 human lung fibroblast viability, ATP luminescence; hits give low values | 85,000 compounds, 1.1% hits | AID 719;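 active = viability at or below 50% in the single dose screen; inactive = viability above 50%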;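 also: compound exposure lasted 72 h before the ATP readout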
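Test system: LL 47 human lung fibroblasts / Quantity: 1,150 cells in each well / Medium: IMEM growth medium with 15% fetal bovine serum / Incubation: 72 h compound exposure at 37 °C after overnight plating / Detection: CellTiter-Glo luminescence measuring cellular ATP / Read-out: % viability versus median cells-only luminescence / Benchmarks: cell-only wells, no compound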
H69AR growth 86K: blocks growth of human H69AR lung tumor cells. H69AR lung tumor viability, ATP luminescence, 72 h; hits give low values. viability, % at 10 µM. 85,000 compounds, 6% hits. AID 598;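 active = viability at or below 40%; inactive = viability above 40%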;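 also: multidrug resistant small cell line overexpressing MRP-1 efflux transporter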
HCT116 PTEN-null: suppresses growth of cells with PTEN deletion; AID 827; 140,000 compounds, 1.2% hits; HCT116 PTEN-null viability, CellTiter-Glo, 60 h; hits give low values; viability, % at 10 µM;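 active = viability at or below a set limit, 4 SD under the median of all tested compounds, cut at about 3.7% in these data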;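 also: PTEN knockout HCT116 line with beta catenin targeted HCT116 as companion control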
Large screens that a line does not name were inactive.

CCOc1ccccc1N1CCN(C(=O)/C=C/c2cccc([N+](=O)[O-])c2)CC1	none (no result: HUVEC inhibit, Cav32 inh, Fibroblast inh, H69AR growth 86K)
CCCn1c(SCC(=O)c2ccc3c(c2)NC(=O)CO3)nc2ccccc21	bCat KO growth 4.6 (no result: HUVEC inhibit, Cav32 inh, Fibroblast inh, H69AR growth 86K)
O=C(Nc1nc(-c2ccccc2)cs1)C1c2ccccc2Oc2ccccc21	Cav32 inh -5.2 (no result: HUVEC inhibit, Fibroblast inh, H69AR growth 86K)
Fc1cc(Br)ccc1Nc1nc2ccccc2n2nnnc12	H69AR growth 86K 25
O=C(Nc1ccc2nc(-c3cccs3)[nH]c2c1)c1ccco1	none
O=C(/C=C/c1ccccc1)N1CCN(CCN2C(=O)c3cccc4cccc(c34)C2=O)CC1	none (no result: HUVEC inhibit, Cav32 inh, Fibroblast inh, H69AR growth 86K)
COc1ccc(C(=O)/C=C/c2ccc(OC)c(COc3ccccc3F)c2)cc1	none (no result: HUVEC inhibit, Cav32 inh, Fibroblast inh, H69AR growth 86K)
Cc1ccc(Nc2nc(N3CCN(C)CC3)nc(N)c2[N+](=O)[O-])cc1C	none (no result: HUVEC inhibit, Cav32 inh, Fibroblast inh, H69AR growth 86K)
CCOC(=O)c1cn2c3c(c(F)c(F)c(F)c3c1=O)SC(N1CCCC1)=N2	none (no result: Cav32 inh, bCat KO growth, HCT116 PTEN-null)
O=C(NCc1cccs1)c1nc2c(nnn2Cc2ccccc2Cl)c(=O)[nH]1	HUVEC inhibit 24.1, Cav32 inh -4.49, Fibroblast inh 34.8
Cc1sc2nc(CSc3ccc([N+](=O)[O-])c(C(F)(F)F)c3)[nH]c(=O)c2c1C	none (no result: HUVEC inhibit, Cav32 inh, Fibroblast inh, H69AR growth 86K)
Cc1ccc(C)c(-n2c(SCC(=O)Nc3nonc3C)nnc2-c2ccoc2C)c1	Cav32 inh -6
COc1ccc(/C=C/C(=O)c2ccccc2)cc1Cn1nnc2ccccc21	bCat KO growth 2.9, HCT116 PTEN-null 2.8 (no result: HUVEC inhibit, Cav32 inh, Fibroblast inh, H69AR growth 86K)
CN(C)S(=O)(=O)c1cccc2c1C(=O)c1ccccc1C2=O	none (no result: HUVEC inhibit, Cav32 inh, Fibroblast inh, H69AR growth 86K)
O=C(CSc1cn(Cc2ccccc2)c2ccccc12)Nc1nccs1	Cav32 inh -4.3
COc1ccc(OCC(=O)Nc2cccc(C(=O)Nc3ccccc3C(=O)O)c2)cc1	none (no result: HUVEC inhibit, Cav32 inh, Fibroblast inh, H69AR growth 86K)
O=C(OCC(=O)N1CCN(C(=O)c2ccco2)CC1)C1=COCCO1	none
COC(=O)/C=C/c1ccsc1NC(C)=O	none (no result: HUVEC inhibit, Cav32 inh, Fibroblast inh, H69AR growth 86K)
Cc1[nH]c2c(C)cccc2c1CCNC(=O)c1ccc2c(c1[N+](=O)[O-])C(=O)c1ccccc1C2=O	bCat KO growth 2.1, HCT116 PTEN-null 2.0 (no result: HUVEC inhibit, Fibroblast inh, H69AR growth 86K)
COc1cc2nc(=S)n3[nH]c(CCn4c(C)nc5ccccc54)nc3c2cc1OC	Cav32 inh 3.3
Cc1ccc(N=c2oc3cc(O)ccc3cc2C(N)=O)cc1	H69AR growth 86K 39
Cc1cccc(N=Nc2ccc(O)c3ncccc23)c1	bCat KO growth 6.0 (no result: HUVEC inhibit, Cav32 inh, Fibroblast inh, H69AR growth 86K)
COC(=O)C1=C(C)N=C2SC(C)C(=O)N2C1c1ccc(C(=O)OC)cc1 (centres undefined)	Cav32 inh -4.6
COc1cccc(C2NC(=O)N(CCCC(=O)O)C(C)=C2C(=O)OCc2ccccc2)c1 (centres undefined)	none (no result: HUVEC inhibit, bCat KO growth, Fibroblast inh, H69AR growth 86K, HCT116 PTEN-null)
CCOc1ccc(C(=O)Nc2cc(C)c3c(=O)oc4ccccc4c3n2)cc1	HUVEC inhibit 26, H69AR growth 86K 19
O=C(NCCc1ccccc1)c1ccc2nc(-c3ccco3)c(-c3ccco3)nc2c1	Cav32 inh -11
O=C(O)c1ccc2c(c1)OCCO2	none
CCOC(=O)N1CCN(C(=O)c2ccc3c(=O)n(CCC4=CCCCC4)c(=S)[nH]c3c2)CC1	none
CC(C)(c1ccccc1)c1ccc(OCCCNCCO)cc1	HUVEC inhibit 26, bCat KO growth 1.8, H69AR growth 86K 0.9
COc1ccc(OC)c(C(C)NC(=O)c2ccco2)c1 (centres undefined)	H69AR growth 86K 22
CCCn1c(=O)c(C(=O)Nc2cnccn2)c(O)c2ccccc21	none (no result: Cav32 inh, bCat KO growth, HCT116 PTEN-null)
Cc1ccccc1-c1nc(CS(=O)(=O)CC(=O)N(C)C2CCCCC2)c(C)o1	Cav32 inh -7.3
O=C1S/C(=C\c2ccc(N3CCOCC3)o2)C(=O)N1Cc1c(F)cccc1Cl	Cav32 inh -5.7 (no result: HUVEC inhibit, Fibroblast inh, H69AR growth 86K)
O=S(=O)(CC(CN1CCCC1)N1CCCC1)c1ccc2ccccc2c1 (centres undefined)	HUVEC inhibit 18, bCat KO growth 1.9, Fibroblast inh 3.5, H69AR growth 86K 1.9, HCT116 PTEN-null 2.1
COc1ccc(S(=O)(=O)Nc2nc3ccccc3nc2Nc2ccc3c(c2)OCO3)cc1	none (no result: HUVEC inhibit, Cav32 inh, Fibroblast inh, H69AR growth 86K)
COc1ccc(CNC(=O)CN(CC2CCCO2)C(=O)CNS(=O)(=O)c2ccc(F)cc2)cc1 (centres undefined)	Cav32 inh -6.2
O=C1CCN2C=Nc3cccc4ccc1c2c34	Cav32 inh -8.51 (no result: HUVEC inhibit, Fibroblast inh, H69AR growth 86K)
C/C(=N\NC(=O)CCCNc1ccc(C)cc1)c1ccccn1	bCat KO growth 5.8 (no result: HUVEC inhibit, Cav32 inh, Fibroblast inh, H69AR growth 86K)
CC(=O)Nc1c(OC(C)=O)ccc2c(C)cc(=O)oc12	none
COc1ccc(Cn2c3nc4ccccc4nc3c3c(=O)n(Cc4ccco4)c(C)nc32)cc1	Fibroblast inh 42, H69AR growth 86K 4.5 (no result: Cav32 inh, bCat KO growth, HCT116 PTEN-null)
CCCCCCn1c(SCC(=O)c2c(N)n(C)c(=O)n(C)c2=O)nc2ccccc21	Fibroblast inh 40, H69AR growth 86K 24
Cc1cc(NC(=O)CCC(=O)N(c2ccc(F)cc2)C2(C(=O)NC3CCCCC3)CCCC2)no1	Cav32 inh -3.7
N#CC(c1ccccc1)N(CCCCl)C(=O)c1ccccc1 (centres undefined)	none (no result: HUVEC inhibit, Cav32 inh, Fibroblast inh, H69AR growth 86K)
Cc1nnc(SCC(=O)NCc2cccs2)n1-c1ccccc1	none
Cc1cc(NC(=O)CCC(=O)N(Cc2ccco2)C(C(=O)NC2CCCCC2)c2ccccc2)no1 (centres undefined)	Cav32 inh -4.4
CC(=O)c1c(C)nc(-c2ccc3c(c2)OCO3)n1O	none
O=C(NCCc1ccccn1)C(F)(F)C(F)(F)C(F)(F)C(F)(F)C(F)(F)C(F)F	none (no result: HUVEC inhibit, Cav32 inh, Fibroblast inh, H69AR growth 86K)
Cc1ccc(NC(=S)Nc2ccc(C(C)C)cc2)cc1S(=O)(=O)N1CCCCCC1	none (no result: HUVEC inhibit, Cav32 inh, Fibroblast inh, H69AR growth 86K)
COc1cc(Nc2ccccc2Cl)c([N+](=O)[O-])nc1[N+](=O)[O-]	H69AR growth 86K 16.6
Cc1cc(C)n(-c2nc(SCCN(C)C)c3c4c(sc3n2)COC(C)(C)C4)n1	bCat KO growth 1.9, HCT116 PTEN-null 3.3 (no result: HUVEC inhibit, Fibroblast inh, H69AR growth 86K)
CCCCC(C(=O)NC(=O)NCc1ccccc1)N1C(=O)c2ccccc2C1=O (centres undefined)	none
